In ChEMBL document CHEMBL1177647, “Synthesis and characterization of novel phenylindoles as potential probes for imaging of β-amyloid plaques in the brain” (Bioorg Med Chem, 2010):

Columns and labels:
Stomach [1] = assay: Biodistribution in ddY mouse stomach at 0.2 to 0.4 uCi, iv after 10 mins measured per gram of organ; assay type: ADME, organism-based; details: in vivo
How it was run: (§1)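 Radiotracer (0.2–0.4 μCi) given as a single tail-vein injection of 100 μL saline containing 10 μL ethanol to normal ddY mice (5 weeks old, 25–30 g). Mice were sacrificed at set times after injection. Organs were excised and weighed, and radioactivity was counted in an automatic gamma counter.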

Kidney [2] = assay: Biodistribution in ddY mouse kidney at 0.2 to 0.4 uCi, iv after 10 mins; assay type: ADME, organism-based; details: in vivo; how it was run: as §1
Spleen [3] = assay: Biodistribution in ddY mouse spleen at 0.2 to 0.4 uCi, iv after 30 mins; assay type: ADME, organism-based; details: in vivo, 0.5 h; how it was run: as §1
Heart [4] = assay: Biodistribution in ddY mouse heart at 0.2 to 0.4 uCi, iv after 10 mins; assay type: ADME, organism-based; details: in vivo; how it was run: as §1
Spleen [5] = assay: Biodistribution in ddY mouse spleen at 0.2 to 0.4 uCi, iv after 60 mins; assay type: ADME, organism-based; details: in vivo, 1 h; how it was run: as §1
Blood [6] = assay: Biodistribution in ddY mouse blood at 0.2 to 0.4 uCi, iv after 10 mins; assay type: ADME, organism-based; details: in vivo; how it was run: as §1
Brain [7] = assay: Biodistribution in ddY mouse brain at 0.2 to 0.4 uCi, iv after 30 mins; assay type: ADME, organism-based; details: in vivo, 0.5 h; how it was run: as §1
Brain [8] = assay: Biodistribution in ddY mouse brain at 0.2 to 0.4 uCi, iv after 2 mins; assay type: ADME, organism-based; details: in vivo; how it was run: as §1
Heart [9] = assay: Biodistribution in ddY mouse heart at 0.2 to 0.4 uCi, iv after 60 mins; assay type: ADME, organism-based; details: in vivo, 1 h; how it was run: as §1
Pancreas [10] = assay: Biodistribution in ddY mouse pancreas at 0.2 to 0.4 uCi, iv after 10 mins; assay type: ADME, organism-based; details: in vivo; how it was run: as §1
Liver [11] = assay: Biodistribution in ddY mouse liver at 0.2 to 0.4 uCi, iv after 30 mins; assay type: ADME, organism-based; details: in vivo, 0.5 h; how it was run: as §1
Liver [12] = assay: Biodistribution in ddY mouse liver at 0.2 to 0.4 uCi, iv after 2 mins; assay type: ADME, organism-based; details: in vivo; how it was run: as §1
Brain [13] = assay: Biodistribution in ddY mouse brain at 0.2 to 0.4 uCi, iv after 60 mins; assay type: ADME, organism-based; details: in vivo, 1 h; how it was run: as §1
Spleen [14] = assay: Biodistribution in ddY mouse spleen at 0.2 to 0.4 uCi, iv after 2 mins; assay type: ADME, organism-based; details: in vivo; how it was run: as §1
Kidney [15] = assay: Biodistribution in ddY mouse kidney at 0.2 to 0.4 uCi, iv after 2 mins; assay type: ADME, organism-based; details: in vivo; how it was run: as §1
Brain [16] = assay: Biodistribution in ddY mouse brain at 0.2 to 0.4 uCi, iv after 10 mins; assay type: ADME, organism-based; details: in vivo; how it was run: as §1
Pancreas [17] = assay: Biodistribution in ddY mouse pancreas at 0.2 to 0.4 uCi, iv after 60 mins; assay type: ADME, organism-based; details: in vivo, 1 h; how it was run: as §1
Heart [18] = assay: Biodistribution in ddY mouse heart at 0.2 to 0.4 uCi, iv after 2 mins; assay type: ADME, organism-based; details: in vivo; how it was run: as §1
Pancreas [19] = assay: Biodistribution in ddY mouse pancreas at 0.2 to 0.4 uCi, iv after 30 mins; assay type: ADME, organism-based; details: in vivo, 0.5 h; how it was run: as §1
Kidney [20] = assay: Biodistribution in ddY mouse kidney at 0.2 to 0.4 uCi, iv after 60 mins; assay type: ADME, organism-based; details: in vivo, 1 h; how it was run: as §1
Spleen [21] = assay: Biodistribution in ddY mouse spleen at 0.2 to 0.4 uCi, iv after 10 mins; assay type: ADME, organism-based; details: in vivo; how it was run: as §1
Stomach [22] = assay: Biodistribution in ddY mouse stomach at 0.2 to 0.4 uCi, iv after 60 mins measured per gram of organ; assay type: ADME, organism-based; details: in vivo, 1 h; how it was run: as §1
Kidney [23] = assay: Biodistribution in ddY mouse kidney at 0.2 to 0.4 uCi, iv after 30 mins; assay type: ADME, organism-based; details: in vivo, 0.5 h; how it was run: as §1
Intestine [24] = assay: Biodistribution in ddY mouse intestine at 0.2 to 0.4 uCi, iv after 30 mins; assay type: ADME, organism-based; details: in vivo, 0.5 h; how it was run: as §1
Blood [25] = assay: Biodistribution in ddY mouse blood at 0.2 to 0.4 uCi, iv after 60 mins; assay type: ADME, organism-based; details: in vivo, 1 h; how it was run: as §1
Liver [26] = assay: Biodistribution in ddY mouse liver at 0.2 to 0.4 uCi, iv after 10 mins; assay type: ADME, organism-based; details: in vivo; how it was run: as §1
Intestine [27] = assay: Biodistribution in ddY mouse intestine at 0.2 to 0.4 uCi, iv after 60 mins; assay type: ADME, organism-based; details: in vivo, 1 h; how it was run: as §1
Heart [28] = assay: Biodistribution in ddY mouse heart at 0.2 to 0.4 uCi, iv after 30 mins; assay type: ADME, organism-based; details: in vivo, 0.5 h; how it was run: as §1
Intestine [29] = assay: Biodistribution in ddY mouse intestine at 0.2 to 0.4 uCi, iv after 10 mins; assay type: ADME, organism-based; details: in vivo; how it was run: as §1
Pancreas [30] = assay: Biodistribution in ddY mouse pancreas at 0.2 to 0.4 uCi, iv after 2 mins; assay type: ADME, organism-based; details: in vivo; how it was run: as §1
Liver [31] = assay: Biodistribution in ddY mouse liver at 0.2 to 0.4 uCi, iv after 60 mins; assay type: ADME, organism-based; details: in vivo, 1 h; how it was run: as §1
Intestine [32] = assay: Biodistribution in ddY mouse intestine at 0.2 to 0.4 uCi, iv after 2 mins; assay type: ADME, organism-based; details: in vivo; how it was run: as §1
Stomach [33] = assay: Biodistribution in ddY mouse stomach at 0.2 to 0.4 uCi, iv after 2 mins measured per gram of organ; assay type: ADME, organism-based; details: in vivo; how it was run: as §1
Blood [34] = assay: Biodistribution in ddY mouse blood at 0.2 to 0.4 uCi, iv after 2 mins; assay type: ADME, organism-based; details: in vivo; how it was run: as §1
Blood [35] = assay: Biodistribution in ddY mouse blood at 0.2 to 0.4 uCi, iv after 30 mins; assay type: ADME, organism-based; details: in vivo, 0.5 h; how it was run: as §1
Stomach [36] = assay: Biodistribution in ddY mouse stomach at 0.2 to 0.4 uCi, iv after 30 mins measured per gram of organ; assay type: ADME, organism-based; details: in vivo, 0.5 h; how it was run: as §1
[37] = Displacement of [125I]IMPY from amyloid beta42 by gamma counting

Drug uptake (Stomach [1]) [%ID]	Drug uptake (Kidney [2]) [% ID/g]	Drug uptake (Spleen [3]) [% ID/g]	Drug uptake (Heart [4]) [% ID/g]	Drug uptake (Spleen [5]) [% ID/g]	Drug uptake (Blood [6]) [% ID/g]	Drug uptake (Brain [7]) [% ID/g]	Drug uptake (Brain [8]) [% ID/g]	Drug uptake (Heart [9]) [% ID/g]	Drug uptake (Pancreas [10]) [% ID/g]	Drug uptake (Liver [11]) [% ID/g]	Drug uptake (Liver [12]) [% ID/g]	Drug uptake (Brain [13]) [% ID/g]	Drug uptake (Spleen [14]) [% ID/g]	Drug uptake (Kidney [15]) [% ID/g]	Drug uptake (Brain [16]) [% ID/g]	Drug uptake (Pancreas [17]) [% ID/g]	Drug uptake (Heart [18]) [% ID/g]	Drug uptake (Pancreas [19]) [% ID/g]	Drug uptake (Kidney [20]) [% ID/g]	further results	Structure (SMILES)
1.38	4.96	2.96	2.97	2.02	1.97	1.36	2.11	1.06	3.94	10.38	17.81	1.16	4.22	8.76	2.07	1.29	7.72	1.95	2.05	Drug uptake (Spleen [21]): 3.43 % ID/g; Drug uptake (Stomach [22]): 3.06 %ID; Drug uptake (Kidney [23]): 2.89 % ID/g; Drug uptake (Intestine [24]): 12.32 % ID/g; Drug uptake (Blood [25]): 0.74 % ID/g; Drug uptake (Liver [26]): 13.96 % ID/g; Drug uptake (Intestine [27]): 20.35 % ID/g; Drug uptake (Heart [28]): 1.47 % ID/g; Drug uptake (Intestine [29]): 6.85 % ID/g; Drug uptake (Pancreas [30]): 4.54 % ID/g; Drug uptake (Liver [31]): 8.22 % ID/g; Drug uptake (Intestine [32]): 1.9 % ID/g; Drug uptake (Stomach [33]): 0.72 %ID; Drug uptake (Blood [34]): 3.59 % ID/g; Drug uptake (Blood [35]): 1.38 % ID/g; Drug uptake (Stomach [36]): 2.67 %ID	COc1ccc(-c2cc3cc([125I])ccc3[nH]2)cc1
1.97	9.35	4.75	5.84	2.39	1.6	1.93	2.13	1.36	5.59	13.42	17.69	1.82	7.56	11.93	2.62	2.22	12.91	3.57	2.76	Drug uptake (Spleen [21]): 7.09 % ID/g; Drug uptake (Stomach [22]): 1.62 %ID; Drug uptake (Kidney [23]): 6.77 % ID/g; Drug uptake (Intestine [24]): 11.32 % ID/g; Drug uptake (Blood [25]): 0.8 % ID/g; Drug uptake (Liver [26]): 16.77 % ID/g; Drug uptake (Intestine [27]): 18.98 % ID/g; Drug uptake (Heart [28]): 2.97 % ID/g; Drug uptake (Intestine [29]): 5.76 % ID/g; Drug uptake (Pancreas [30]): 5.55 % ID/g; Drug uptake (Liver [31]): 8.17 % ID/g; Drug uptake (Intestine [32]): 1.97 % ID/g; Drug uptake (Stomach [33]): 0.97 %ID; Drug uptake (Blood [34]): 4.07 % ID/g; Drug uptake (Blood [35]): 1.26 % ID/g; Drug uptake (Stomach [36]): 2.11 %ID	OCCOc1ccc(-c2cc3cc([125I])ccc3[nH]2)cc1
10.65	4.46	2.6	4.82	2.24	4.53	0.96	1.19	1.84	4.13	3.55	10.2	0.71	4.13	9.49	1.19	2.3	8.08	3.1	4.71	Drug uptake (Spleen [21]): 3.28 % ID/g; Drug uptake (Stomach [22]): 16.26 %ID; Drug uptake (Kidney [23]): 4.58 % ID/g; Drug uptake (Intestine [24]): 4.52 % ID/g; Drug uptake (Blood [25]): 3.29 % ID/g; Drug uptake (Liver [26]): 5.14 % ID/g; Drug uptake (Intestine [27]): 6.08 % ID/g; Drug uptake (Heart [28]): 1.87 % ID/g; Drug uptake (Intestine [29]): 3.09 % ID/g; Drug uptake (Pancreas [30]): 5.21 % ID/g; Drug uptake (Liver [31]): 3.24 % ID/g; Drug uptake (Intestine [32]): 1.8 % ID/g; Drug uptake (Stomach [33]): 4.03 %ID; Drug uptake (Blood [34]): 6.18 % ID/g; Drug uptake (Blood [35]): 3.68 % ID/g; Drug uptake (Stomach [36]): 17.77 %ID	CN(C)c1ccc(-c2cc3cc([125I])ccc3[nH]2)cc1
																				Ki [37]: 25.9 nM	OCCOc1ccc(-c2cc3cc(I)ccc3[nH]2)cc1
